The values that follow come from ChEMBL document CHEMBL5252539, “In vitro biological evaluation of new antimycobacterial salicylanilide-tuftsin conjugates” (Eur J Med Chem, 2017).

≈ marks a conversion by molar mass, not a printed value. Calls of active or inactive are those of the source. The rule behind the calls is not given here. *1 amine or outer side, *2 acyl side, *3 side chain or, on linkers, in order; H or OH if unused. Where a SMILES comes first, the peptide text is derived from it. [ ]: non-standard residue; d: D form. The star is where a group is joined. X2 = C/C(=N\OCC(=O)*)c1ccc(NC(=O)c2cc(Br)ccc2O)cc1; X1 = C/C(=N\OCC(=O)[*:2])c1ccc(N[*:1])cc1; Benzoyl(5-Br-2-OH) = O=C(c1cc(Br)ccc1O)*; Palmitoyl = CCCCCCCCCCCCCCCC(=O)*

In assay [1] the test system is Mycobacterium tuberculosis. Briefly: Antimycobacterial activity against isoniazid and rifampicin resistant Mycobacterium tuberculosis A8 ATCC 35822 assessed as reduction in bacterial growth after 28 days by serial dilution method. It counts as functional. The conditions noted are these: A8 ATCC 35822, 672 h, time 28 day. In short, it runs like this:
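Broth MIC in Sula semisynthetic medium, pH 6.5; 4-week incubation, with 21-day values […] where indicated. Drug-free inoculated bacteria served as growth control. MIC also expressed as drug content (µg/mL) = MIC (µM) × average SAL molar mass × number of SAL per conjugate / 1000.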

The test system of assay [2] is Mycobacterium tuberculosis. In words: Antimycobacterial activity against isoniazid and rifampicin resistant Mycobacterium tuberculosis A8 ATCC 35822 assessed as reduction in colony forming unit after 28 days by serial dilution method. The conditions noted are these: time 28.0 day. Format: functional, organism-based. In short, it runs like this:
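After the 4-week MIC incubation in Sula semisynthetic medium (pH 6.5), growth inhibition confirmed by plating on Löwenstein-Jensen solid medium and counting colony forming units.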

In the case of `O=C(Nc1ccc(Cl)c(Cl)c1)c1cc(Cl)ccc1O`, the MIC – broadly, the lowest concentration found to suppress growth – in assay [1] turned out to be 1.6 µM (≈ 0.507 µg/mL). On the same count and under the same terms, the figure for `O=C(Nc1ccc(C(F)(F)F)cc1)c1cc(Cl)ccc1O` is 1.6 µM (≈ 0.505 µg/mL); for `O=C(Nc1ccc(C(F)(F)F)cc1)c1cc(Br)ccc1O` it is 2.8 µM (≈ 1.01 µg/mL). For `CC(=O)c1ccc(NC(=O)c2cc(Cl)ccc2O)cc1`, in assay [1], the minimum inhibitory concentration (MIC) came to 17.3 µM (≈ 5.01 µg/mL). For the same molecule, the result in assay [2] was Active. As for `O=C(Nc1ccc(Cl)c(Cl)c1)c1cc(Br)ccc1O`, the MIC in assay [1] was 2.8 µM (≈ 1.01 µg/mL). Same read-out and setting: the figure for `C/C(=N\OCC(=O)NCC(=O)N[C@@H](Cc1ccccc1)C(=O)N[C@@H](CC(C)C)C(=O)NCC(=O)N[C@H](C(=O)N[C@@H](CCCCN)C(=O)N1CCC[C@H]1C(=O)N1CCC[C@H]1C(=O)N[C@@H](CCCNC(=N)N)C(=O)O)[C@@H](C)O)c1ccc(NC(=O)c2cc(Br)ccc2O)cc1` is 73.5 µM (≈ 100 µg/mL). On the same count and under the same terms, as for `C/C(=N\OCC(=O)N[C@H](C(=O)N[C@@H](CCCCN)C(=O)N1CCC[C@H]1C(=O)N1CCC[C@H]1C(=O)N[C@@H](CCCNC(=N)N)C(=O)O)[C@@H](C)O)c1ccc(NC(=O)c2cc(Br)ccc2O)cc1`, the figure is 101 µM (≈ 100 µg/mL). Consider `O=Cc1ccc(O)c(C(=O)Nc2ccc(C(F)(F)F)cc2)c1`, for which the MIC in assay [1] was determined as 64.7 µM (≈ 20 µg/mL). Further, the result in assay [2] was Active. In the same order, the values of `CC(=O)c1ccc(NC(=O)c2cc(Br)ccc2O)cc1` are 15 µM (≈ 5.01 µg/mL) and “Active”.

As for `C/C(=N\OCC(=O)NCC(=O)N[C@@H](Cc1ccccc1)C(=O)N[C@@H](CC(C)C)C(=O)NCC(=O)N[C@H](C(=O)N[C@@H](CCCCN)C(=O)N1CCC[C@H]1C(=O)N[C@@H](CCCNC(=N)N)C(=O)O)[C@@H](C)O)c1ccc(NC(=O)c2cc(Br)ccc2O)cc1`, in assay [1], the minimum inhibitory concentration (MIC) worked out at 79.1 µM (≈ 100 µg/mL). Take `C/C(=N\OCC(=O)NCC(=O)N[C@@H](Cc1ccccc1)C(=O)N[C@@H](CC(C)C)C(=O)NCC(=O)N[C@H](C(=O)N[C@@H](CCCCN)C(=O)N1CCC[C@H]1C(=O)N[C@@H](CCCCN)C(=O)NCC(N)=O)[C@@H](C)O)c1ccc(NC(=O)c2cc(Br)ccc2O)cc1` ({Benzoyl(5-Br-2-OH)}-[X1]GFLGTKPKG-NH2): the MIC in assay [1] amounted to 77.4 µM (≈ 100 µg/mL). Besides, in assay [2], the result was Active. For `C/C(=N\OCC(=O)NCC(=O)N[C@@H](Cc1ccccc1)C(=O)N[C@@H](CC(C)C)C(=O)NCC(=O)N[C@H](C(=O)N[C@@H](CCCCN)C(=O)N1CCC[C@H]1C(=O)N[C@@H](CCCCN)C(=O)NCC(=O)O)[C@@H](C)O)c1ccc(NC(=O)c2cc(Br)ccc2O)cc1` ({Benzoyl(5-Br-2-OH)}-[X1]GFLGTKPKG-OH), in assay [1], the MIC came out at 77.3 µM (≈ 100 µg/mL). In assay [2], the outcome was Active.

With `C/C(=N\OCC(=O)NCCCC[C@H](NC(=O)[C@@H]1CCCN1C(=O)[C@H](CCCCN)NC(=O)[C@@H](NC(=O)CO/N=C(\C)c1ccc(NC(=O)c2cc(Br)ccc2O)cc1)[C@@H](C)O)C(=O)NCC(=O)N[C@H](C(=O)N[C@@H](CCCCN)C(=O)N1CCC[C@H]1C(=O)N[C@@H](CCCCN)C(=O)NCC(=O)N[C@H](C(=O)N[C@@H](CCCCN)C(=O)N1CCC[C@H]1C(=O)N[C@@H](CCCCN)C(=O)NCC(=O)N[C@H](C(=O)N[C@@H](CCCCN)C(=O)N1CCC[C@H]1C(=O)N[C@@H](CCCCN)C(=O)NCC(N)=O)[C@@H](C)O)[C@@H](C)O)[C@@H](C)O)c1ccc(NC(=O)c2cc(Br)ccc2O)cc1` ({Benzoyl(5-Br-2-OH)}-[X1]TKPK(X2)GTKPKGTKPKGTKPKG-NH2), the outcome in assay [2] was Active.

In the case of `C/C(=N\OCC(=O)N[C@H](C(=O)N[C@@H](CCCCN)C(=O)N1CCC[C@H]1C(=O)N[C@@H](CCCCN)C(=O)NCC(N)=O)[C@@H](C)O)c1ccc(NC(=O)c2cc(Br)ccc2O)cc1` ({Benzoyl(5-Br-2-OH)}-[X1]TKPKG-NH2), the MIC in assay [1] was determined as 109 µM (≈ 100 µg/mL). In assay [2], the result was Active. In the same order, the values of `C/C(=N\OCC(=O)N[C@H](C(=O)N[C@@H](CCCCN)C(=O)N1CCC[C@H]1C(=O)N[C@@H](CCCCN)C(=O)NCC(=O)O)[C@@H](C)O)c1ccc(NC(=O)c2cc(Br)ccc2O)cc1` ({Benzoyl(5-Br-2-OH)}-[X1]TKPKG-OH) are 109 µM (≈ 100 µg/mL) and “Active”. As to `C/C(=N\OCC(=O)N[C@H](C(=O)N[C@@H](CCCCN)C(=O)N1CCC[C@H]1C(=O)N[C@@H](CCCCN)C(=O)NCC(=O)N[C@H](C(=O)N[C@@H](CCCCN)C(=O)N1CCC[C@H]1C(=O)N[C@@H](CCCCN)C(=O)NCC(N)=O)[C@@H](C)O)[C@@H](C)O)c1ccc(NC(=O)c2cc(Br)ccc2O)cc1` ({Benzoyl(5-Br-2-OH)}-[X1]TKPKGTKPKG-NH2), the result in assay [2] was Active. On to `CCCCCCCCCCCCCCCC(=O)NCCCC[C@H](NC(=O)[C@@H]1CCCN1C(=O)[C@H](CCCCN)NC(=O)[C@@H](NC(=O)CNC(=O)[C@H](CCCCN)NC(=O)[C@@H]1CCCN1C(=O)[C@H](CCCCN)NC(=O)[C@@H](NC(=O)CNC(=O)[C@H](CCCCN)NC(=O)[C@@H]1CCCN1C(=O)[C@H](CCCCN)NC(=O)[C@@H](NC(=O)CO/N=C(\C)c1ccc(NC(=O)c2cc(Br)ccc2O)cc1)[C@@H](C)O)[C@@H](C)O)[C@@H](C)O)C(=O)NCC(=O)N[C@H](C(=O)N[C@@H](CCCCN)C(=O)N1CCC[C@H]1C(=O)N[C@@H](CCCCN)C(=O)NCC(N)=O)[C@@H](C)O` ({Benzoyl(5-Br-2-OH)}-[X1]TKPKGTKPKGTKPK(Palmitoyl)GTKPKG-NH2), for which the outcome in assay [2] was Active.

Turning to `C/C(=N\OCC(=O)N[C@H](C(=O)N[C@@H](CCCCN)C(=O)N1CCC[C@H]1C(=O)N[C@@H](CCCCN)C(=O)NCC(=O)N[C@H](C(=O)N[C@@H](CCCCN)C(=O)N1CCC[C@H]1C(=O)N[C@@H](CCCCN)C(=O)NCC(=O)N[C@H](C(=O)N[C@@H](CCCCN)C(=O)N1CCC[C@H]1C(=O)N[C@@H](CCCCN)C(=O)NCC(=O)N[C@H](C(=O)N[C@@H](CCCCN)C(=O)N1CCC[C@H]1C(=O)N[C@@H](CCCCN)C(=O)NCC(N)=O)[C@@H](C)O)[C@@H](C)O)[C@@H](C)O)[C@@H](C)O)c1ccc(NC(=O)c2cc(Br)ccc2O)cc1` ({Benzoyl(5-Br-2-OH)}-[X1]TKPKGTKPKGTKPKGTKPKG-NH2), the outcome in assay [2] was Active. Consider `C/C(=N\OCC(=O)N[C@H](C(=O)N[C@@H](CCCCN)C(=O)N1CCC[C@H]1C(=O)N[C@@H](CCCNC(=N)N)C(=O)O)[C@@H](C)O)c1ccc(NC(=O)c2cc(Br)ccc2O)cc1` ({Benzoyl(5-Br-2-OH)}-[X1]TKPR-OH), for which, in assay [1], the minimum inhibitory concentration (MIC) turned out to be 112 µM (≈ 100 µg/mL). In addition, in assay [2], the result was Active. For `NNC(=O)c1ccncc1` [ISONIAZID], in that order: 7.3 µM (≈ 1 µg/mL) and “Active”.
